Measured values taken from ChEMBL document CHEMBL4311965, “Antimicrobial activity of amphipathic α,α-disubstituted β-amino amide derivatives against ESBL - CARBA producing multi-resistant bacteria; effect of halogenation, lipophilicity and cationic character” (Eur J Med Chem, 2019).
In brackets after ≈: the same amount, converted by molar mass.

What was measured:
[1] = system: Staphylococcus aureus; test: Antibacterial activity against Staphylococcus aureus ATCC 9144 cultured in MHB medium assessed as no bacterial growth incubated at 37 degC for 24 hrs by microdilution susceptibility test; assay type: functional; details: ATCC 9144, 24 h
How it was run: (§1)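 Broth microdilution per CLSI M07-A9 with modifications. Inoculum about 2.5–3 x 10⁴ cells/mL in Mueller-Hinton broth, mixed 1:1 with test derivative. DMSO stocks diluted in double-distilled water, final DMSO <1%. Incubation 24 h at 37 °C (20 °C for C. glutamicum). Growth and sterility controls included; oxytetracycline reference.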

[2] = system: Corynebacterium glutamicum; test: Antibacterial activity against Corynebacterium glutamicum ATCC 13032 cultured in MHB medium assessed as no bacterial growth incubated at 20 degC for 24 hrs by microdilution susceptibility test; assay type: functional; details: ATCC 13032, 24 h; how it was run: as §1
[3] = system: Pseudomonas aeruginosa; test: Antibacterial activity against Pseudomonas aeruginosa PA01 DSM 19880 (ATCC 15692) cultured in MHB medium assessed as no bacterial growth incubated at 37 degC for 24 hrs by microdilution susceptibility test; assay type: functional; details: PAO1 DSM 19880 (ATCC 15692); how it was run: as §1
[4] = system: Erythrocyte; test: Hemolytic activity against human RBC incubated for 1 hr; assay type: cell-based
How it was run: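 Heparinized human blood washed three times in warm PBS and set to 10% hct. Erythrocytes at 1% v/v final, with compound in PBS (DMSO <1%), shaken 1 h at 37 °C and then centrifuged. Supernatant absorbance read at 405 and 545 nm after PBS background subtraction. Haemolysis taken relative to 1% Triton X-100. Three independent replicates, EC50 averaged.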

[5] = Selectivity index, ratio of EC50 for hemolytic activity against human RBC to MIC for antibacterial activity against Staphylococcus aureus ATCC 9144; assay type: toxicity; details: human red blood cells (RBC)
How it was run: (§2)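 Selectivity index is the RBC haemolysis EC50 divided by the MIC against the E. coli or S. aureus reference strain.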

[6] = Selectivity index, ratio of EC50 for hemolytic activity against human RBC to MIC for antibacterial activity against Escherichia coli ATCC 25922; assay type: toxicity; details: human red blood cells (RBC); how it was run: as §2
[7] = system: Staphylococcus aureus; test: Antibacterial activity against multidrug-resistant Staphylococcus aureus WIS cultured in MHB medium assessed as reduction in bacterial growth incubated for 24 hrs by microdilution susceptibility test; assay type: functional
How it was run: (§3)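 Broth microdilution per CLSI M07-A9 (modified). Working solutions made from concentrated DMSO stocks kept at r.t., diluted in double-distilled water, final DMSO <1%. Inoculum 1–1.2 x 10⁶ cells/mL in Mueller-Hinton broth, mixed 1:1 with compound. 37 °C, 24 h, four parallels. Read as OD₆₀₀. Where precipitation left residual OD, the point of major OD decrease was taken as the inhibitory concentration.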

[8] = system: Staphylococcus aureus; test: Antibacterial activity against multidrug-resistant Staphylococcus aureus IHT 99040 cultured in MHB medium assessed as reduction in bacterial growth incubated for 24 hrs by microdilution susceptibility test; assay type: functional; details: IHT 99040, 24 h; how it was run: as §3
[9] = system: Enterococcus faecium; test: Antibacterial activity against multidrug-resistant Enterococcus faecium 50673722 cultured in BHIB medium assessed as reduction in bacterial growth incubated for 24 hrs by microdilution susceptibility test; assay type: functional; details: Enterococcus faecium, 50673722, 24 h
How it was run: (§4)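 Enterococci grown in Brain Heart Infusion broth, otherwise broth microdilution per CLSI M07-A9 (modified). Concentrated DMSO stocks kept at r.t. and diluted in double-distilled water, final DMSO <1%. Inoculum 1–1.2 x 10⁶ cells/mL mixed 1:1 with compound. 37 °C, 24 h, four parallels. OD₆₀₀ read-out, lowest concentration with no growth.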

[10] = system: Enterococcus faecium; test: Antibacterial activity against multidrug-resistant Enterococcus faecium K36-18 cultured in BHIB medium assessed as reduction in bacterial growth incubated for 24 hrs by microdilution susceptibility test; assay type: functional; details: K36-18, 24 h; how it was run: as §4
[11] = system: Enterococcus faecium; test: Antibacterial activity against multidrug-resistant Enterococcus faecium 50758899 cultured in BHIB medium assessed as reduction in bacterial growth incubated for 24 hrs by microdilution susceptibility test; assay type: functional; details: Enterococcus faecium, 50758899, 24 h; how it was run: as §4
[12] = system: Escherichia coli; test: Antibacterial activity against multidrug-resistant Escherichia coli 50676002 producing New Delhi metallo-beta-lactamase-1 cultured in MHB medium assessed as reduction in bacterial growth incubated for 24 hrs by microdilution susceptibility test; assay type: functional; details: Escherichia coli, 50676002, 24 h; how it was run: as §3
[13] = system: Escherichia coli; test: Antibacterial activity against multidrug-resistant Escherichia coli 50857972 producing imipenem-type carbapenemase-26 cultured in MHB medium assessed as reduction in bacterial growth incubated for 24 hrs by microdilution susceptibility test; assay type: functional; details: Escherichia coli, 50857972, 24 h; how it was run: as §3
[14] = system: Pseudomonas aeruginosa; test: Antibacterial activity against multidrug-resistant Pseudomonas aeruginosa K44-24 producing imipenem-type carbapenemase-14 cultured in MHB medium assessed as reduction in bacterial growth incubated for 24 hrs by microdilution susceptibility test; assay type: functional; details: K44-24, 24 h; how it was run: as §3
[15] = system: Pseudomonas aeruginosa; test: Antibacterial activity against multidrug-resistant Pseudomonas aeruginosa 50692172 producing New Delhi metallo-beta-lactamase-1 cultured in MHB medium assessed as reduction in bacterial growth incubated for 24 hrs by microdilution susceptibility test; assay type: functional; details: Pseudomonas aeruginosa, 50692172, 24 h; how it was run: as §3
[16] = system: Pseudomonas aeruginosa; test: Antibacterial activity against multidrug-resistant Pseudomonas aeruginosa 50692520 producing Verona integron encoded metallo beta-lactamse cultured in MHB medium assessed as reduction in bacterial growth incubated for 24 hrs by microdilution susceptibility test; assay type: functional; details: Pseudomonas aeruginosa, 50692520, 24 h; how it was run: as §3
[17] = system: Klebsiella pneumoniae; test: Antibacterial activity against multidrug-resistant Klebsiella pneumoniae K47-25 producing carbapenemase-2 cultured in MHB medium assessed as reduction in bacterial growth incubated for 24 hrs by microdilution susceptibility test; assay type: functional; details: K47-25, 24 h; how it was run: as §3
[18] = system: Klebsiella pneumoniae; test: Antibacterial activity against multidrug-resistant Klebsiella pneumoniae 50531633 producing New Delhi metallo-beta-lactamase-1 and oxcillinase-181 cultured in MHB medium assessed as reduction in bacterial growth incubated for 24 hrs by microdilution susceptibility test; assay type: functional; details: Klebsiella pneumoniae, 50531633, 24 h; how it was run: as §3
[19] = system: Acinetobacter baumannii; test: Antibacterial activity against multidrug-resistant Acinetobacter baumannii K12-21 producing oxcillinase-58 cultured in MHB medium assessed as reduction in bacterial growth incubated for 24 hrs by microdilution susceptibility test; assay type: functional; details: K12-21, 24 h; how it was run: as §3
[20] = system: Acinetobacter baumannii; test: Antibacterial activity against multidrug-resistant Acinetobacter baumannii K44-35 producing oxcillinase-23 cultured in MHB medium assessed as reduction in bacterial growth incubated for 24 hrs by microdilution susceptibility test; assay type: functional; details: K44-35, 24 h; how it was run: as §3
[21] = system: Acinetobacter baumannii; test: Antibacterial activity against multidrug-resistant Acinetobacter baumannii K55-13 producing oxcillinase-24 cultured in MHB medium assessed as reduction in bacterial growth incubated for 24 hrs by microdilution susceptibility test; assay type: functional; details: K55-13, 24 h; how it was run: as §3
[22] = system: MRC5; test: Cytotoxicity against human MRC5 cells assessed as reduction in cell viability incubated for 4 hrs by CellTiter 96 Aqueous One Solution Reagent based assay; details: MRC5, 4 h
How it was run: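 HepG2 and MRC-5 cells seeded at 35 000 and 15 000 cells/well respectively, then held overnight at 37 °C, 5% CO₂. Compounds in serum-free MEM Earle's applied for 4 h. MTS reagent (CellTiter 96 AQueous One) added for a further 1 h, absorbance read at 485 nm. Survival expressed relative to medium (negative) and Triton X-100 (positive) controls.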

| Structure (SMILES) | MIC [1] [µg/mL] | MIC [2] [µg/mL] | MIC [3] [µg/mL] | EC50 [4] [µg/mL] | selectivity ratio [5] | selectivity ratio [6] | MIC [7] [µg/mL] | MIC [8] [µg/mL] | MIC [9] [µg/mL] | MIC [10] [µg/mL] | MIC [11] [µg/mL] | MIC [12] [µg/mL] | MIC [13] [µg/mL] | MIC [14] [µg/mL] | MIC [15] [µg/mL] | MIC [16] [µg/mL] | MIC [17] [µg/mL] | MIC [18] [µg/mL] | MIC [19] [µg/mL] | MIC [20] [µg/mL] | other results |
| --- | --- | --- | --- | --- | --- | --- | --- | --- | --- | --- | --- | --- | --- | --- | --- | --- | --- | --- | --- | --- | --- |
| N=C(N)NCCNC(=O)C(CNC(=N)N)(Cc1ccc(F)c2ccccc12)Cc1ccc(F)c2ccccc12 | 2 (≈ 3.76 µM) | 0.5 (≈ 0.941 µM) | 8 (≈ 15 µM) | 329 (≈ 619 µM) | 165 | 21 | 4 (≈ 7.52 µM) | 4 (≈ 7.52 µM) | 16 (≈ 30.1 µM) | 16 (≈ 30.1 µM) | 16 (≈ 30.1 µM) | 32 (≈ 60.2 µM) | 32 (≈ 60.2 µM) | > 32 | > 32 | > 32 | > 32 | > 32 | > 32 | > 32 | MIC [21]: > 32 µg/mL |
| NCCNCC(CN)(Cc1ccccc1Br)Cc1ccccc1Br | 16 (≈ 35.1 µM) | 2 (≈ 4.39 µM) | 16 (≈ 35.1 µM) | 209 (≈ 459 µM) | 13 | 13 | 8 (≈ 17.6 µM) | 8 (≈ 17.6 µM) | 16 (≈ 35.1 µM) | 16 (≈ 35.1 µM) | 16 (≈ 35.1 µM) | 16 (≈ 35.1 µM) | 16 (≈ 35.1 µM) | 32 (≈ 70.3 µM) | 32 (≈ 70.3 µM) | 16 (≈ 35.1 µM) | 16 (≈ 35.1 µM) | 16 (≈ 35.1 µM) | 16 (≈ 35.1 µM) | 16 (≈ 35.1 µM) | EC50 [22]: 8 µg/mL (≈ 17.6 µM); MIC [21]: 16 µg/mL (≈ 35.1 µM) |
| N#CC(Cc1cc(C(F)(F)F)cc(C(F)(F)F)c1)(Cc1cc(C(F)(F)F)cc(C(F)(F)F)c1)C(=O)NCCN | 16 (≈ 27.6 µM) | 8 (≈ 13.8 µM) | 64 (≈ 110 µM) | 282 (≈ 487 µM) | 18 | 9 | 16 (≈ 27.6 µM) | 16 (≈ 27.6 µM) | 16 (≈ 27.6 µM) | 8 (≈ 13.8 µM) | 8 (≈ 13.8 µM) | > 32 | > 32 | > 32 | > 32 | > 32 | > 32 | > 32 | > 32 | > 32 | EC50 [22]: 12 µg/mL (≈ 20.7 µM); MIC [21]: > 32 µg/mL |
| NCCNC(=O)C(CN)(Cc1ccc(F)c2ccccc12)Cc1ccc(F)c2ccccc12 | 4 (≈ 8.94 µM) | 2 (≈ 4.47 µM) | 8 (≈ 17.9 µM) | 74 (≈ 165 µM) | 19 | 19 | 16 (≈ 35.8 µM) | 16 (≈ 35.8 µM) | 16 (≈ 35.8 µM) | 16 (≈ 35.8 µM) | 8 (≈ 17.9 µM) | 8 (≈ 17.9 µM) | 8 (≈ 17.9 µM) | 32 (≈ 71.5 µM) | > 32 | > 32 | 32 (≈ 71.5 µM) | 8 (≈ 17.9 µM) | 32 (≈ 71.5 µM) | > 32 | EC50 [22]: 4 µg/mL (≈ 8.94 µM); MIC [21]: 32 µg/mL (≈ 71.5 µM) |
| NCCNCC(CN)(Cc1cc(Br)cc(Br)c1)Cc1cc(Br)cc(Br)c1 | 2 (≈ 3.26 µM) | 1 (≈ 1.63 µM) | 4 (≈ 6.52 µM) | 24 (≈ 39.1 µM) | 12 | 6 | 8 (≈ 13 µM) | 8 (≈ 13 µM) | 4 (≈ 6.52 µM) | 8 (≈ 13 µM) | 4 (≈ 6.52 µM) | 8 (≈ 13 µM) | 8 (≈ 13 µM) | 16 (≈ 26.1 µM) | 32 (≈ 52.2 µM) | 32 (≈ 52.2 µM) | 8 (≈ 13 µM) | 8 (≈ 13 µM) | 16 (≈ 26.1 µM) | 8 (≈ 13 µM) | EC50 [22]: 15 µg/mL (≈ 24.5 µM); MIC [21]: 8 µg/mL (≈ 13 µM) |
